The results in this text go back to ChEMBL document CHEMBL3576759, “Antineoplastic agents. 599. Total synthesis of dolastatin 16” (2015).

Each structure is given as a SMILES string. Values after ≈ are worked out from the molar mass of the structure shown.

Experiment [1] is described as follows: Growth inhibition of human BxPC3 cells using DMSO as solvent after 48 hrs by sulforhodamine B assay. It is filed as functional, BXPC-3. The method, boiled down: (§1)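 NCI-standard SRB protocol. Cells in RPMI1640 with 5% fetal bovine serum were seeded in 96-well plates and held 24 h before serial compound dilutions were added. After 48 h, cells were fixed with trichloroacetic acid, stained with sulforhodamine B and read by optical density. GI50 is the concentration giving 50% reduction in net protein increase.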
On the technique in general: In SRB staining, fixed cells bind dye roughly in proportion to their protein.

For experiment [2], the system named is MCF7. The experiment can be described thus: Growth inhibition of human MCF7 cells using DMSO as solvent after 48 hrs by sulforhodamine B assay. In kind it is functional. The procedure, abridged:
as §1

Experiment [3] concerns SF-268. Briefly: Growth inhibition of human SF268 cells using DMSO as solvent after 48 hrs by sulforhodamine B assay. It is filed as functional. The procedure, abridged: as §1
In experiment [4] the test system is NCI-H460. The experiment can be described thus: Growth inhibition of human NCI-H460 cells using DMSO as solvent after 48 hrs by sulforhodamine B assay. It is filed as functional. The method, boiled down:
as §1

Experiment [5] is described as follows: Growth inhibition of human KM20L2 cells using DMSO as solvent after 48 hrs by sulforhodamine B assay. It is filed as functional, KM-20L2. The procedure, abridged: as §1
Experiment [6] concerns DU-145. The experiment can be described thus: Growth inhibition of human DU145 cells using DMSO as solvent after 48 hrs by sulforhodamine B assay. It is filed as functional. The method, boiled down: as §1
Experiment [7] can be described thus: Growth inhibition of human BxPC3 cells using MeOH as solvent after 48 hrs by sulforhodamine B assay. It is filed as functional. Particulars: BXPC-3, 48 h. The method, boiled down:
as §1

Experiment [8] concerns MCF7. The experiment can be described thus: Growth inhibition of human MCF7 cells using MeOH as solvent after 48 hrs by sulforhodamine B assay. It is filed as functional. Particulars: MCF7, 48 h. The procedure, abridged:
as §1

Experiment [9] deals with SF-268. The experiment can be described thus: Growth inhibition of human SF268 cells using MeOH as solvent after 48 hrs by sulforhodamine B assay. It is filed as functional. The note with it: SF-268, 48 h. The method, boiled down: as §1
In experiment [10] the test system is NCI-H460. The experiment can be described thus: Growth inhibition of human NCI-H460 cells using MeOH as solvent after 48 hrs by sulforhodamine B assay. Particulars: NCI-H460, 48 h. In kind it is functional. The procedure, abridged: as §1
Experiment [11] is described as follows: Growth inhibition of human KM20L2 cells using MeOH as solvent after 48 hrs by sulforhodamine B assay. In kind it is functional. The note with it: KM-20L2, 48 h. The method, boiled down:
as §1

Experiment [12] deals with DU-145. Briefly: Growth inhibition of human DU145 cells using MeOH as solvent after 48 hrs by sulforhodamine B assay. The note with it: DU-145, 48 h. It is filed as functional. The method, boiled down: as §1

What is called GI50 is the concentration giving 50% growth inhibition. Read a low GI50 as greater sensitivity of the cells. With `CC(C)[C@H]1NC(=O)[C@@H]2CCCN2C(=O)[C@H]([C@H](C)Cc2ccccc2)NC(=O)[C@@H]2CCCN2C(=O)[C@@H](C(C)C)N(C)C(=O)[C@@H](C(C)C)OC(=O)[C@@H]2CCCN2C(=O)[C@H](C)OC(=O)[C@@H]1C` (stereo in doubt), the concentration for 50% growth inhibition (GI50) in experiment [1] worked out at 0.05 µg/mL (≈ 0.0569 µM); in the experiment with MCF7 [2], 0.027 µg/mL (≈ 0.0307 µM); with SF-268 [3] it was 0.016 µg/mL (≈ 0.0182 µM); in the experiment on NCI-H460 [4] it was 0.27 µg/mL (≈ 0.307 µM); in experiment [5] it was 0.013 µg/mL (≈ 0.0148 µM); in the experiment on DU-145 [6] it was 0.009 µg/mL (≈ 0.0102 µM).

Regarding `CC(C)[C@H]1NC(=O)[C@@H]2CCCN2C(=O)[C@H]([C@H](C)Cc2ccccc2)NC(=O)[C@@H]2CCCN2C(=O)[C@@H](C(C)C)N(C)C(=O)[C@@H](C(C)C)OC(=O)[C@@H]2CCCN2C(=O)[C@H](C)OC(=O)[C@@H]1C` (stereo in doubt; 1), the 50% growth inhibitory concentration (GI50) (in experiment [1]; with MCF7 [2]; in the experiment on SF-268 [3]; in the experiment on NCI-H460 [4]; in experiment [5]; in the experiment with DU-145 [6]) was above 10 µg/mL each time. Moreover, the GI50 (in experiment [7]; with MCF7 [8]; with SF-268 [9]; in the experiment on NCI-H460 [10]; in [11]; in the experiment on DU-145 [12]) was above 10 µg/mL each time.
